In ChEMBL document CHEMBL2169835, “Flavonoid dimers as novel, potent antileishmanial agents” (J Med Chem, 2012):

Assays:
RAW264.7 = experiment: Cytotoxicity against mouse RAW264.7 cells after 72 hrs by MTS assay; format: cell-based; settings: RAW264.7, 72 h
How it was run: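 RAW 264.7 murine macrophage line was plated at 1 × 10^4 cells per well in supplemented DMEM. Cells received a graded compound series for 72 h at 37 °C, 5% CO2, with a maximum of 1% DMSO. Viability was measured by MTS with PMS coupling at OD 490 nm, as percent of untreated control. The IC50 was the concentration reducing OD by half, given as mean ± SEM, N = 1–4.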

Leishmania donovani [1] = experiment: Antimicrobial activity against pentamidine-resistant Leishmania donovani AG83PentR50 promastigote assessed as inhibition of parasite growth after 72 hrs by MTS assay; format: functional, organism-based; settings: AG83PentR50, 72 h
How it was run: (§1)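 Promastigotes were grown in Schneider's medium pH 6.9 with 10% heat-inactivated FBS at 27 °C, seeded at 1 × 10^5 per well, and exposed to serial concentrations for 72 h at 27 °C. Compounds were in DMSO (≤1% final) or water. MTS:PMS (20:1) was added for 4 h, then OD490 was read. Survival was % of untreated control; IC50 = concentration halving OD; N = 1−4.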

Leishmania donovani [2] = experiment: Antimicrobial activity against SSG-resistant Leishmania donovani 39 promastigote assessed as inhibition of parasite growth after 72 hrs by MTS assay; format: functional, organism-based; settings: Leishmania donovani, 39, 72 h; how it was run: as §1
Leishmania donovani [3] = experiment: Antimicrobial activity against wild-type Leishmania donovani AG83 promastigote assessed as inhibition of parasite growth after 72 hrs by MTS assay; format: functional, organism-based; settings: AG83, 72 h
How it was run: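 Promastigotes were grown in Schneider's medium pH 6.9 with 10% heat-inactivated FBS at 27 °C, seeded at 1 × 10^5 per well, and exposed to serial concentrations for 72 h at 27 °C. Compounds were in DMSO (≤1% final) or water. MTS:PMS (20:1) was added for 4 h, then OD490 was read.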

Leishmania donovani [4] = experiment: Antimicrobial activity against axenically grown Leishmania donovani amastigotes; format: functional, organism-based
[5] = Therapeutic index, ratio of IC50 for mouse Peritoneal macrophages to IC50 for SSG-resistant Leishmania donovani 39 amastigote infected in mouse peritoneal macrophages; settings: read-out: Ratio IC50
[6] = Cytotoxicity against mouse Peritoneal macrophages cells after 72 hrs by MTS assay; format: cell-based; settings: Peritoneal macrophage cell
How it was run: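 Primary mouse peritoneal elicited macrophages were seeded at 2 × 10^4 cells per well in DMEM with 10% heat-inactivated FBS. They were exposed to graded doses for 72 h at 37 °C in 5% CO2. Survival was read by MTS/PMS tetrazolium reduction (OD 490 nm) relative to untreated control. The IC50 was the concentration halving OD. Results are mean ± SEM of 1–4 independent experiments.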

Leishmania donovani [7] = experiment: Antimicrobial activity against SSG-resistant Leishmania donovani 39 amastigote infected in mouse peritoneal macrophages assessed as inhibition of parasite growth after 72 hrs by Giemsa staining method; format: functional, organism-based; settings: Leishmania donovani, 39, 72 h
How it was run: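 Mouse peritoneal elicited macrophages were seeded on coverslips at 1 × 10^5 cells per well in DMEM with 10% heat-inactivated FBS and left to attach overnight. They were infected overnight with late-log Ld39 promastigotes (parasite:macrophage 20:1) at 37 °C, 5% CO2, then washed. Compounds were applied for 72 h at 37 °C. Giemsa-stained amastigotes per 100 macrophages gave IC50; N = 1−3.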

[8] = Therapeutic index, ratio of IC50 for mouse Peritoneal macrophages to IC50 for SSG-resistant Leishmania donovani 39 promastigote; settings: read-out: Ratio IC50
How it was run: (§2)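 Index is PEM cytotoxicity IC50 over promastigote IC50. For PEM, cells were seeded at 2 × 10^4 per well in supplemented DMEM, given graded doses for 72 h at 37 °C, 5% CO2, and read by MTS survival.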

[9] = Therapeutic index, ratio of IC50 for mouse Peritoneal macrophages to IC50 for pentamidine-resistant Leishmania donovani AG83PentR50 promastigote; settings: read-out: Ratio IC50; how it was run: as §2
[10] = Therapeutic index, ratio of IC50 for mouse PEM cells to IC50 for wild-type Leishmania donovani AG83 promastigote; format: cell-based; settings: read-out: Ratio IC50; how it was run: as §2

IC50 (Leishmania donovani [4])	SMILES	IC50 (RAW264.7)	IC50 (Leishmania donovani [1])	IC50 (Leishmania donovani [2])	IC50 (Leishmania donovani [3])	selectivity ratio [5]	IC50 [6]	IC50 (Leishmania donovani [7])	selectivity ratio [8]	selectivity ratio [9]	selectivity ratio [10]
–	Cc1ccc2oc(-c3ccc(OCCOCCOCCOCCOCCOCCOc4ccc(-c5cc(=O)c6cc(C)ccc6o5)cc4)cc3)cc(=O)c2c1	> 100 µM	> 24 µM	3.6 µM	2.2 µM	–	–	–	–	–	–
–	CCc1ccc2oc(-c3ccc(OCCOCCOCCOCCOc4ccc(-c5cc(=O)c6cc(CC)ccc6o5)cc4)cc3)cc(=O)c2c1	> 100 µM	> 24 µM	> 24 µM	> 24 µM	–	–	–	–	–	–
8.2 µM	COc1ccc(-c2cc(=O)c3c(O)cc(O)c(-c4cc(-c5cc(=O)c6c(O)cc(OC)cc6o5)ccc4OC)c3o2)cc1 [SCIADOPITISIN]	–	–	–	–	–	–	–	–	–	–
–	O=c1cc(-c2ccc(OCCOCCN(CCOCCOc3ccc(-c4cc(=O)c5cc(F)ccc5o4)cc3)Cc3ccncc3)cc2)oc2ccc(F)cc12	–	–	0.36 µM	0.31 µM	> 32.3	> 100 µM	3.1 µM	–	–	–
–	O=c1cc(-c2ccc(OCCOCCOCCOCCOc3ccc(-c4cc(=O)c5ccc(F)cc5o4)cc3)cc2)oc2cc(F)ccc12	> 200 µM	2.3 µM	2.4 µM	2.6 µM	–	–	–	–	–	–
–	O=c1cc(-c2ccc(OCCOCCOCCOCCOCCOCCOc3ccc(-c4cc(=O)c5ccc(F)cc5o4)cc3)cc2)oc2cc(F)ccc12	7.8 µM	4.6 µM	4.2 µM	4.2 µM	–	–	–	–	–	–
–	O=c1cc(-c2cccc(OCCOCCN(CCOCCOc3cccc(-c4cc(=O)c5ccccc5o4)c3)Cc3ccncc3)c2)oc2ccccc12	–	–	0.44 µM	0.19 µM	> 21.7	> 50 µM	2.3 µM	–	–	–
–	Cc1ccc2c(=O)cc(-c3ccc(OCCOCCOCCOCCOCCOCCOc4ccc(-c5cc(=O)c6ccc(C)cc6o5)cc4)cc3)oc2c1	5.3 µM	4.1 µM	5.3 µM	6.7 µM	–	–	–	–	–	–
–	COc1c(-c2ccc(OCCOCCN(CCOCCOc3ccc(-c4oc5ccccc5c(=O)c4OC)cc3)Cc3ccncc3)cc2)oc2ccccc2c1=O	–	–	0.98 µM	0.98 µM	> 9.6	> 50 µM	5.2 µM	–	–	–
–	O=c1cc(-c2ccc(OCCOCCOCCOCCOCCOCCOc3ccc(-c4cc(=O)c5ccccc5o4)cc3)cc2)oc2ccccc12	7.1 µM	4.9 µM	4.3 µM	4.8 µM	–	–	–	–	–	–
–	O=c1cc(-c2ccc(OCCOCCN(CCOCCOc3ccc(-c4cc(=O)c5ccccc5o4)cc3)Cc3cccnc3)cc2)oc2ccccc12	–	–	0.98 µM	0.56 µM	13.8	33.1 µM	2.4 µM	–	–	–
–	C[C@@H]1[C@H](O)[C@@H](C)/C=C/C=C/C=C/C=C/C=C/C=C/C=C/[C@H](O[C@@H]2O[C@H](C)[C@@H](O)[C@H](N)[C@@H]2O)C[C@@H]2O[C@](O)(C[C@@H](O)C[C@@H](O)[C@H](O)CC[C@@H](O)C[C@@H](O)CC(=O)O[C@H]1C)C[C@H](O)[C@H]2C(=O)O [AMPHOTERICIN B]	12 µM	0.051 µM	0.095 µM	0.09 µM	119	7.4 µM	0.062 µM	77.9	145	82.2
–	O=c1cc(-c2ccc(OCCOCCOCCOc3ccc(-c4cc(=O)c5ccccc5o4)cc3)cc2)oc2ccccc12	> 95 µM	> 24 µM	> 24 µM	> 24 µM	–	–	–	–	–	–
–	O=c1c(OCCOCCN(CCOCCOc2c(-c3ccccc3)oc3ccccc3c2=O)Cc2ccncc2)c(-c2ccccc2)oc2ccccc12	–	–	3.1 µM	2.5 µM	> 10.6	> 33 µM	3.1 µM	–	–	–
–	NC[C@@H]1O[C@H](O[C@H]2[C@@H](O)[C@H](O[C@@H]3[C@@H](O)[C@H](N)C[C@H](N)[C@H]3O[C@H]3O[C@H](CO)[C@@H](O)[C@H](O)[C@H]3N)O[C@@H]2CO)[C@H](N)[C@@H](O)[C@@H]1O [PAROMOMYCIN]	> 100 µM	85.5 µM	24.5 µM	62.6 µM	> 2.4	> 100 µM	41 µM	> 4.1	> 1.2	> 1.6
–	O=c1cc(-c2ccc(OCCOCCOc3ccc(-c4cc(=O)c5ccccc5o4)cc3)cc2)oc2ccccc12	> 100 µM	> 24 µM	> 24 µM	> 24 µM	–	–	–	–	–	–
